# Test results from ChEMBL document CHEMBL2046313, “Discovery and evaluation of a non-Zn chelating, selective matrix metalloproteinase 13 (MMP-13) inhibitor for potential intra-articular treatment of osteoarthritis” (J Med Chem, 2012).
# What was measured:
# Rattus norvegicus [1] = organism: Rattus norvegicus; assay: Toxicity in Sprague-Dawley rat assessed as ability to use limbs at 0.5 mg/joint measured on day 56; format: organism-based; details: in vivo, other
# [2] = molecular target: Disintegrin and metalloproteinase domain-containing protein 17 (Homo sapiens, UniProt P78536); assay: Inhibition of human recombinant TACE using MCA-Pro-Leu-Ala-Gln-Ala-Val-Dpa-Arg-Ser-Ser-Ser-Arg-NH2 as substrate preincubated for 10 mins measured by fluorescence analysis
# Method in brief: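 Recombinant human TACE was assayed with its fluorogenic peptide substrate in 25 mM Tris-HCl pH 9, 1.25 μM Zn(OAc)₂, 0.005% Brij-35. Enzyme was 1–10 nM and substrate 4–10 μM. Enzyme was preincubated 10 min with varying inhibitor concentrations, and IC50 came from at least duplicate runs.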
# Plasma [3] = assay: Drug uptake in Sprague-Dawley rat plasma at 100 mg/kg, po measured after 8 weeks; format: ADME, organism-based; parameters: dose 100 mg/kg, route oral; details: in vivo, 1344 h, BLD = below limit of detection
# Rattus norvegicus [4] = organism: Rattus norvegicus; assay: Chondroprotective activity in Sprague-Dawley rat cartilage assessed as inhibition of MMP13-mediated C1,C2 release at 0.5 mg/joint, ia measured after 24 hrs by ELISA; format: functional
# Method in brief: (§1)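 Male Sprague-Dawley rats (175−200 g, three per group) received one IA injection of 50 μL PBS holding 10 mg/mL suspension (sonicated, vortexed) into right knee. They were killed at 1, 7, 14 or 21 days, and tibial cartilage was collected. Cartilage was then challenged with 10 μg/mL APMA-activated human MMP-13 for 24 h at 37 °C in Tris pH 7.5. The reaction was stopped with 10 mM EDTA, and released C1,2C was measured by ELISA. Vehicle cartilage incubated with or without MMP-13 defined 100% and 0%.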
# Plasma [5] = assay: Drug uptake in Sprague-Dawley rat plasma at 1 mg/kg, iv measured after 8 weeks; format: ADME, organism-based; parameters: dose 1 mg/kg, route intravenous; details: in vivo, 1344 h, BLD = below limit of detection
# Stromelysin-1 = Stromelysin-1 (Homo sapiens, UniProt P08254); assay: Inhibition of human recombinant MMP3 using MCAArg-Pro-Lys-Pro-Val-Glu-Nva-Trp-Arg-Lys(DNP)-NH2 as substrate preincubated for 10 mins measured by fluorescence analysis
# Method in brief: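 Catalytic domain of recombinant human MMP-3 was assayed with NFF-3 fluorogenic substrate in 50 mM MES pH 6.0, 10 mM CaCl₂, 0.05% Brij-35. Enzyme was 1–10 nM and substrate 4–10 μM. Enzyme was preincubated 10 min with varying inhibitor concentrations, and IC50 came from at least duplicate runs.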
# Rattus norvegicus [6] = organism: Rattus norvegicus; assay: Chondroprotective activity in Sprague-Dawley rat cartilage assessed as inhibition of MMP13-mediated C1,C2 release at 0.5 mg/joint, ia measured on day 7 by ELISA; format: functional; method in brief: as §1
# [7] = Drug uptake in Sprague-Dawley rat synovial lavage at 0.5 mg/joint measured on day 56; format: ADME; details: in vivo, other, BLD = below limit of detection
# [8] = Drug uptake in Sprague-Dawley rat cartilage at 0.5 mg/joint measured on day 56; format: ADME, tissue-based, Cartilage tissue; details: read-out: Drug uptake
# Rattus norvegicus [9] = assay: Toxicity in Sprague-Dawley rat assessed as joint irritation at 0.5 mg/kg, ia measured after 48 hrs; format: organism-based; parameters: dose 0.5 mg/kg; details: in vivo, other
# Rattus norvegicus [10] = assay: Toxicity in Sprague-Dawley rat assessed as adverse effects at 0.5 mg/kg, ia measured after 48 hrs; format: organism-based; parameters: dose 0.5 mg/kg; details: in vivo, other
# [11] = molecular target: Macrophage metalloelastase (Homo sapiens, UniProt P39900); assay: Inhibition of human recombinant MMP12 using MCA-Pro-Leu-Gly-Leu-Dpa-Ala-Arg-NH2.AcOH as substrate preincubated for 10 mins measured by fluorescence analysis
# Method in brief: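 Catalytic domains of recombinant human MMPs were assayed with fluorogenic OmniMMP substrate in 50 mM Tris-HCl pH 7.5, 150 mM NaCl, 5 mM CaCl₂, 0.05% Brij-35. Enzyme was 1–10 nM and substrate 4–10 μM, optimized per assay. Enzyme was preincubated 10 min with varying inhibitor concentrations, and IC50 was calculated from runs done at least in duplicate.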
# Rattus norvegicus [12] = organism: Rattus norvegicus; assay: Chondroprotective activity in Sprague-Dawley rat cartilage assessed as inhibition of MMP13-mediated C1,C2 release at 0.5 mg/joint, ia measured on day 14 by ELISA; format: functional; method in brief: as §1
# Plasma [13] = assay: Drug uptake in Sprague-Dawley rat plasma at 100 mg/kg, ip measured after 8 weeks; format: ADME, organism-based; parameters: dose 100 mg/kg, route intraperitoneal; details: in vivo, 1344 h, BLD = below limit of detection
# Rattus norvegicus [14] = organism: Rattus norvegicus; assay: Toxicity in Sprague-Dawley rat assessed as impaired use of limbs at 0.5 mg/joint measured on day 56; format: organism-based; details: in vivo, other
# Cartilage tissue = assay: Inhibition of collagen degradation in bovine articular cartilage assessed as inhibition of interlukein-1alpha/oncostatin M-induced C1,C2 release measured after 11 days by ELISA; format: functional, tissue-based; details: Bos taurus
# Method in brief: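 Freshly isolated bovine articular cartilage pieces (~3 mm²) were stimulated with 5 ng/mL IL-1α plus 50 ng/mL OSM, with or without compound, for 11 days. Medium was refreshed twice weekly. Collagen degradation products in the conditioned medium were quantified by C1,2C ELISA.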
# Sequence of Stromelysin-1 (P08254 whole entry, the tested form may be a part): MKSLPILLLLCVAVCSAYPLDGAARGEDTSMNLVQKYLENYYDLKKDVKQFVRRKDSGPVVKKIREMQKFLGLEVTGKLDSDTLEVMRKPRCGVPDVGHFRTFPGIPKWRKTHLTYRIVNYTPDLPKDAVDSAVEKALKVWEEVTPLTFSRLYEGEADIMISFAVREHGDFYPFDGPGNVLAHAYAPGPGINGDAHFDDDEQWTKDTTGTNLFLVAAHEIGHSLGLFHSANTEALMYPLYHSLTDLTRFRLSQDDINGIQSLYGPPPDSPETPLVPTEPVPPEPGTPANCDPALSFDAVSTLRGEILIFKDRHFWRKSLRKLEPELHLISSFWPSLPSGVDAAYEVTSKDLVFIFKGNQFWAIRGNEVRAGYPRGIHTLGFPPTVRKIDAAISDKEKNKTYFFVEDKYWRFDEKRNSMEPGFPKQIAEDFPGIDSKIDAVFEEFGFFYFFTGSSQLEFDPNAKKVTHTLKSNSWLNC
# Sequence of Disintegrin and metalloproteinase domain-containing protein 17 (P78536 whole entry, the tested form may be a part): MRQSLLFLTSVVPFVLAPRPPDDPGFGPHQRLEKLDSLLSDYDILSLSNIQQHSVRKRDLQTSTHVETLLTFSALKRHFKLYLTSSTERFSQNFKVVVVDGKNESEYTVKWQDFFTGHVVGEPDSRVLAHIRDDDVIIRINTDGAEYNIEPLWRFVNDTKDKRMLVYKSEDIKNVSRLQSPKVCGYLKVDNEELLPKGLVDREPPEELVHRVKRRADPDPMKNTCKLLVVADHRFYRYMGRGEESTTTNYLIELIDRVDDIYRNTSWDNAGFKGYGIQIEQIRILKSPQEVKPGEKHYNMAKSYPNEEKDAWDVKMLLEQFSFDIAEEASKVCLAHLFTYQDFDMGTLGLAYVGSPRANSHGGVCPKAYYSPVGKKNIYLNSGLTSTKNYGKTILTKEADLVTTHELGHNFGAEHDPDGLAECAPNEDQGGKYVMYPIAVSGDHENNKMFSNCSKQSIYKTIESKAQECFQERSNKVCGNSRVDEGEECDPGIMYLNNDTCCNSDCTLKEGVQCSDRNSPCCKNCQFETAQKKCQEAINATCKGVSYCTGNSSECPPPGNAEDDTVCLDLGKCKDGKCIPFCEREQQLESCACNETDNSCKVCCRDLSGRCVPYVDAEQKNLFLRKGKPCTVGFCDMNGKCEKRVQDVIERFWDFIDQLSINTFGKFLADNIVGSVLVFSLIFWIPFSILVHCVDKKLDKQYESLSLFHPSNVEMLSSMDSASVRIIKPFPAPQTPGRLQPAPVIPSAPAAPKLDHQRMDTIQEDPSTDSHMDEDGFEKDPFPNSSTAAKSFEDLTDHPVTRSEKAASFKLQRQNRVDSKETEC
# Sequence of Macrophage metalloelastase (P39900 whole entry, the tested form may be a part): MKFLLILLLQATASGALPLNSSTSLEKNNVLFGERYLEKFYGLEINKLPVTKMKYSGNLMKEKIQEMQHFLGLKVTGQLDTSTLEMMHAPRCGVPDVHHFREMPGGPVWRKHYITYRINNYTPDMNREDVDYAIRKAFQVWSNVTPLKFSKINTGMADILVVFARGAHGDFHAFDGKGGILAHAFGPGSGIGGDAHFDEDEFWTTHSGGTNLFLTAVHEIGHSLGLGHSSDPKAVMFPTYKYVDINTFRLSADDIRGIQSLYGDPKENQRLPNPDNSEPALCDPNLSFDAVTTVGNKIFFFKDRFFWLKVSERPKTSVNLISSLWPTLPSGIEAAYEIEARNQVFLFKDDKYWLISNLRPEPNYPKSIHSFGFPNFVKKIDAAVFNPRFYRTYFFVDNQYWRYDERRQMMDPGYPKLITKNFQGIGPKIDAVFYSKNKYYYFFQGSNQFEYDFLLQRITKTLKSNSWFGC
compound,measurement,setting,value
Cc1c(C(=O)O)ccc2c1CC[C@@H]2NC(=O)c1cc(C(=O)NCc2ccc3c(c2)NC(=O)CO3)nc2ccnn12,Activity,Rattus norvegicus [1],Non-toxic
same,IC50,[2],> 20000 nM
same,Cp,Plasma [3],BLD
same,inhibition (INH),Rattus norvegicus [4],100%
same,Cp,Plasma [5],BLD
same,IC50,Stromelysin-1,8200 nM
same,inhibition (INH),Rattus norvegicus [6],100%
same,Drug uptake,[7],BLD
same,concentration at 56 days,[8],≥ 2000 nM
same,Activity,Rattus norvegicus [9],Non-toxic
same,Activity,Rattus norvegicus [10],Non-toxic
same,IC50,[11],655 nM
same,inhibition (INH),Rattus norvegicus [12],100%
same,Cp,Plasma [13],BLD
same,Activity,Rattus norvegicus [14],Non-toxic
same,inhibition,Cartilage tissue,Dose-dependent effect
same,IC50,Cartilage tissue; 264 h,20 nM
